These results are taken from ChEMBL document CHEMBL1123476, “Synthesis of congeners and prodrugs of the benzene maleimide photoadduct mitindomide as potential antitumor agents. 2” (J Med Chem, 1986).

“And” between values parts separate entries of the source, which are not always exact repeats. Equal values may be shown once.

The test system of data set [1] is P388. The data set is described as follows: Compound was tested for antitumor activity in P-388 lymphocytic leukemia system at 12.5 mg/kg dose levels per injection. It counts as functional, Mus musculus. The method in brief: (§1)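 P-388 leukemia in vivo, dosed Q01D×09 (one injection daily for 9 days, mg/kg per injection). Activity is %T/C, the median lifetime of treated animals divided by that of controls, ×100. Live animals on day 4 were counted against the total (survivors day 4). Repeat tests were done independently at different times.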

Data set [2] relates to P388. The data set is described as follows: Compound was tested for antitumor activity in P-388 lymphocytic leukemia system at 200 mg/kg dose levels per injection. It counts as functional, Mus musculus. The method in brief: as §1
The test system of data set [3] is P388. The data set can be described thus: Compound was tested for antitumor activity in P-388 lymphocytic leukemia system at 25 mg/kg dose levels per injection; 6/6. In kind it is functional, Mus musculus. The method in brief: (§2)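 P-388 leukemia in animals, Q01D×09 schedule: dose given daily for 9 days, in mg/kg per injection. Read-outs are survivors on day 4 (live/total animals), body-weight difference test minus control (g), and % T/C (median lifetime of treated ÷ median lifetime of controls × 100). Some compounds were tested in independent runs at different times.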

Data set [4] concerns P388. The data set can be described thus: (§3) Antitumor activity in P-388 lymphocytic leukemia system at 100 mg/kg dose levels per injection. In kind it is functional, Mus musculus. The gist of the method:
as §2

Data set [5] can be described thus: Solubility was determined; INS= less than 0.1. It counts as physicochemical.
Data set [6] concerns P388. The data set can be described thus: Compound was tested for antitumor activity in P-388 lymphocytic leukemia system at 100 mg/kg dose levels per injection; 5/6. In kind it is functional, Mus musculus. The gist of the method: as §2
Data set [7] concerns P388. The data set can be described thus: (§4) Antitumor activity in P-388 lymphocytic leukemia system at 50 mg/kg dose levels per injection. It counts as functional, Mus musculus. The gist of the method:
as §2

Data set [8] has as its system P388. The data set can be described thus: Compound was tested for antitumor activity in P-388 lymphocytic leukemia system at 200 mg/kg dose levels per injection; 3/6. In kind it is functional, Mus musculus. The gist of the method: as §2
For data set [9], the system named is P388. The data set can be described thus: Compound was tested for antitumor activity in P-388 lymphocytic leukemia system at 200 mg/kg dose levels per injection. Conditions: Mus musculus. Further details: dose 200 mg/kg. In kind it is functional, organism-based. The method in brief:
as §1

Data set [10] concerns P388. Described as §3. It counts as functional, Mus musculus. The method in brief: as §1
This is another data set of the same source.

Data set [11] relates to P388. The data set is described as follows: Compound was tested for antitumor activity in P-388 lymphocytic leukemia system The difference in body weight was calculated at 12.5 mg/kg dose levels per injection. It counts as functional, Mus musculus.
Data set [12] has as its system P388. The data set can be described thus: Compound was tested for antitumor activity in P-388 lymphocytic leukemia system at 200 mg/kg dose levels per injection; 5/6. It counts as functional, Mus musculus. The gist of the method:
as §2

For data set [13], the system named is P388. The data set can be described thus: Antitumor activity in P-388 lymphocytic leukemia system at 25 mg/kg dose levels per injection. In kind it is functional, Mus musculus. The method in brief: as §1
Data set [14] concerns P388. The data set is described as §4. It counts as functional, Mus musculus. The gist of the method:
as §1
This is another data set of the same source.

Data set [15] relates to P388. The data set is described as follows: Compound was tested for antitumor activity in P-388 lymphocytic leukemia system at 12.5 mg/kg dose levels per injection; 6/6. It counts as functional, Mus musculus. The gist of the method:
as §2

In data set [16] the test system is P388. The data set can be described thus: Antitumor activity in P-388 lymphocytic leukemia system at 200 mg/kg dose levels per injection. In kind it is functional, Mus musculus. The gist of the method: as §2
Data set [17] deals with P388. The data set is described as follows: Compound was tested for antitumor activity in P-388 lymphocytic leukemia system. at 200 mg/kg dose levels per injection. It counts as functional, Mus musculus. The gist of the method: as §1
In data set [18] the test system is P388. The data set is described as follows: Compound was tested for antitumor activity in P-388 lymphocytic leukemia system at 25 mg/kg dose levels per injection. It counts as functional, Mus musculus. The method in brief:
as §1

The subject of data set [19] is P388. The data set can be described thus: Compound was tested for antitumor activity in P-388 lymphocytic leukemia system at 41.3 mg/kg dose levels per injection. In kind it is functional, Mus musculus. The method in brief: as §1
The test system of data set [20] is P388. The data set is described as follows: Compound was tested for antitumor activity in P-388 lymphocytic leukemia system and the difference in body weight was calculated at 41.3 mg/kg dose levels per injection. In kind it is functional, Mus musculus.
Data set [21] has as its system P388. The data set is described as follows: Compound was tested for antitumor activity in P-388 lymphocytic leukemia system at 68.8 mg/kg dose levels per injection. In kind it is functional, Mus musculus. The gist of the method: as §1
Data set [22] deals with P388. The data set can be described thus: Compound was tested for antitumor activity in P-388 lymphocytic leukemia system at 41.3 mg/kg dose levels per injection; 6/6. It counts as functional, Mus musculus. The method in brief:
as §2

Data set [23] has as its system P388. The data set is described as follows: Compound was tested for antitumor activity in P-388 lymphocytic leukemia system and the difference in body weight was calculated at 114.7 mg/kg dose levels per injection. In kind it is functional, Mus musculus.
Data set [24] concerns P388. The data set is described as follows: Compound was tested for antitumor activity in P-388 lymphocytic leukemia system at 68.8 mg/kg dose levels per injection; 6/6. In kind it is functional, Mus musculus. The gist of the method: as §2
For data set [25], the system named is P388. The data set is described as follows: Compound was tested for antitumor activity in P-388 lymphocytic leukemia system at 24.8 mg/kg dose levels per injection. It counts as functional, Mus musculus. The method in brief: as §1
Data set [26] relates to P388. The data set can be described thus: Compound was tested for antitumor activity in P-388 lymphocytic leukemia system at 114.7 mg/kg dose levels per injection; 2/6. In kind it is functional, Mus musculus. The method in brief:
as §2

In data set [27] the test system is P388. The data set is described as follows: Compound was tested for antitumor activity in P-388 lymphocytic leukemia system at 191.2 mg/kg dose levels per injection; 0/6. It counts as functional, Mus musculus. The gist of the method:
as §2

The test system of data set [28] is P388. The data set is described as follows: Compound was tested for antitumor activity in P-388 lymphocytic leukemia system at 24.8 mg/kg dose levels per injection; 6/6. It counts as functional, Mus musculus. The gist of the method: as §2
Data set [29] relates to P388. The data set can be described thus: Compound was tested for antitumor activity in P-388 lymphocytic leukemia system and the difference in body weight was calculated at 68.8 mg/kg dose levels per injection. In kind it is functional, Mus musculus.
The test system of data set [30] is P388. The data set can be described thus: Compound was tested for antitumor activity in P-388 lymphocytic leukemia system. The difference in body weight was calculated at 24.8 mg/kg dose levels per injection. It counts as functional, Mus musculus.
Data set [31] relates to P388. The data set can be described thus: Compound was tested for antitumor activity in P-388 lymphocytic leukemia system at 100 mg/kg dose levels per injection; Toxic. Also noted: dose 100 mg/kg. The note with it: Mus musculus. In kind it is functional, organism-based. The method in brief: as §1
Data set [32] relates to P388. The data set can be described thus: Antitumor activity in P-388 lymphocytic leukemia system at 25 mg/kg dose levels per injection. It counts as functional, Mus musculus. The gist of the method: as §2
The subject of data set [33] is P388. The data set can be described thus: Compound was tested for antitumor activity in P-388 lymphocytic leukemia system at 100 mg/kg dose levels per injection; 0/6. In kind it is functional, Mus musculus. The gist of the method: as §2
Data set [34] has as its system P388. The data set can be described thus: Antitumor activity in P-388 lymphocytic leukemia system and the difference in body weight was calculated at 25 mg/kg dose levels per injection. The note with it: 25 mg/kg. In kind it is functional, Mus musculus.
The test system of data set [35] is P388. The data set can be described thus: Compound was tested for antitumor activity in P-388 lymphocytic leukemia system and the difference in body weight was calculated at 12.5 mg/kg dose levels per injection. It counts as functional, Mus musculus.
Data set [36] is described as follows: Solubility was determined. In kind it is physicochemical.
Data set [37] has as its system P388. The data set can be described thus: Antitumor activity in P-388 lymphocytic leukemia system and the difference in body weight was calculated at 50 mg/kg dose levels per injection. In kind it is functional, Mus musculus. Conditions: 50 mg/kg.
The subject of data set [38] is P388. The data set can be described thus: Antitumor activity in P-388 lymphocytic leukemia system and the difference in body weight calculated at 100 mg/kg dose levels per injection. It counts as functional, Mus musculus.
Data set [39] relates to P388. The data set can be described thus: Compound was tested for antitumor activity in P-388 lymphocytic leukemia system at 100 mg/kg dose levels per injection; 3/6. In kind it is functional, Mus musculus. The gist of the method:
as §2

Data set [40] concerns P388. The data set is described as follows: Compound was tested for antitumor activity in P-388 lymphocytic leukemia system at 200 mg/kg dose levels per injection; 0/6. It counts as functional, Mus musculus. The method in brief: as §2

Consider `O=C1NC(=O)C2C3C=CC(C12)C1C2C(=O)NC(=O)C2C31` (centres undefined), for which the T/C is 119% in the data set with P388 [1]; “Toxic” in the data set with P388 [9]; 94% in the data set on P388 [10]; 177% in the data set with P388 [10] (100 mg/kg); 149% and 142% in the data set with P388 [13] (25 mg/kg); 172% and 168% with P388 [14] (50 mg/kg). The Weight difference in the data set on P388 [2] (200 mg/kg) is -7.3 g and -3.1 g; with P388 [10], -3.4 g; in the data set with P388 [11], 0.2 g; in the data set on P388 [14] (50 mg/kg), -2.2 g and -2 g. Further, the “Survivors at day 4” value was found to be 6 in the data set with P388 [3]; 6 in the data set with P388 [4]; 5 in the data set on P388 [6]; 6 in the data set with P388 [7]; 3 in the data set on P388 [8]; 5 with P388 [12]. In the data set on P388 [15], the “Survivors at day 4” value was found to be 6. Besides, in data set [5], the Solubility entry was “Insoluble”.
Turning to `CC12C=CC(C)(C3C(=O)NC(=O)C31)C1C3C(=O)NC(=O)C3C12` (centres undefined), the Weight difference in the data set with P388 [2] is given as -6.1 g; with P388 [10], -4.8 g; in the data set with P388 [14], -3.7 g; in the data set on P388 [18], -1.5 g. Moreover, the “Survivors at day 4” value in the data set on P388 [3], in the data set with P388 [16], in the data set with P388 [4] and with P388 [7] was 6 each time. Also, the T/C in the data set on P388 [17] was found to be 97%; with P388 [10], 109%; in the data set on P388 [13], 103%; with P388 [14], 108%. In addition, the Solubility result in [5] is “Insoluble”.
Take `CN1CCN(CN2C(=O)C3C4C=CC(C3C2=O)C2C3C(=O)N(CN5CCN(C)CC5)C(=O)C3C42)CC1.Cl` (centres undefined): the T/C stood at 130% in the data set with P388 [19], 172% with P388 [21] and 113% with P388 [25]. The Weight difference with P388 [20] is listed as -1.8 g; in the data set on P388 [23] it was -5.9 g; with P388 [29], -4.6 g; with P388 [30], 1.2 g. In addition, the “Survivors at day 4” value in the data set on P388 [22] came out at 6; in the data set with P388 [24], 6; with P388 [26] it was 2; with P388 [27], 0; in the data set on P388 [28], 6.
For `O=C1C2C3C=CC(C2C(=O)N1CO)C1C2C(=O)N(CO)C(=O)C2C31` (centres undefined), the T/C in the data set with P388 [1] is 105%; in the data set on P388 [31], “Toxic”; in the data set with P388 [9], “Toxic”; in the data set with P388 [13] (25 mg/kg) it was 140% and 157%; in the data set with P388 [14] (50 mg/kg), 195% and 208%. In addition, the “Survivors at day 4” value in the data set with P388 [32] was 6; in the data set with P388 [33], 0; in the data set on P388 [7] it was 6; in the data set with P388 [39], 3; in the data set with P388 [40], 0; with P388 [15] it was 6. The Weight difference was -2.5 g and -3.3 g in the data set on P388 [34]; -0.7 g with P388 [35]; -5.6 g and -6.5 g in the data set on P388 [37]; -8.2 g in the data set with P388 [38]. Moreover, the Solubility in data set [36] turned out to be 0.8%.
